Measured values from PubChem BioAssay AID743061 (The Scripps Research Institute Molecular Screening Center, 2013).

Target: Methionine--tRNA ligase, mitochondrial (Homo sapiens) (UniProt Q96GW9)
Assay: inhibitors of human mitochondrial MetRS, late-stage follow-up, selectivity assay for T. brucei MetRS inhibitor project, biochemical, radioactivity, round 1 (AID 743061);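 further: 0% = DMSO with full reaction and 100% = DMSO wells lacking tRNA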
Conditions: recombinant human mtMetRS, [3H]Met tRNA charging, at 1 µM, stronger effect = higher value
Procedure, shortened: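 System: human mitochondrial MetRS enzyme / Buffer or medium: pH 8.0 reaction buffer containing 2.5 mM ATP / Probe or stimulus: 240 nM [3H]methionine with bulk E. coli tRNA acceptor / Doses: 10 and 1 µM / Times: 15 min compound–enzyme preincubation, then 1 h reaction at room temperature / Detection: scintillation counts of TCA-precipitated charged tRNA on filters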

## COc1ccc(NC(=O)CSc2nnc3c4cc(C)ccc4n(C)c3n2)cc1
  inhibition: -0.75%

## O=C(Cn1cc(C(=O)C(=O)N2CCCC2)c2ccccc21)Nc1ccccc1
  inhibition: -7.71%

## Cc1cccc2[nH]c(CCN(C)C(=O)c3cccc(C4CCNC4)c3)nc12 (centres undefined)
  inhibition: -6.15%

## O=C(CC(=O)Nc1cccc(Cl)c1)NN=Cc1ccccc1
  inhibition: -18.3%

## Oc1c(Cl)cc(Cl)cc1CNc1nc2ccccc2[nH]1
  inhibition: -0.2%

## O=C(CCC(=O)Nc1cccc([N+](=O)[O-])c1)NN=Cc1cccs1
  inhibition: -28.9%

## COCCc1nc2ccc(C(=O)NCCc3nc4ccc(OC)cc4[nH]3)cc2o1
  inhibition: -5.43%

## COc1ccc(OCC(O)CNC(=O)Nc2ccc(Cl)cc2)cc1 (centres undefined)
  inhibition: -6.26%

## Clc1ccc(-c2nnc(SCc3nc4ccccc4[nH]3)o2)c(Cl)c1
  inhibition: -3.17%

## O=C(NCc1nc2ccccc2[nH]1)C1=C[C@@H](c2ccc(Br)cc2)C[C@@H](OCc2ccc(CO)cc2)O1
  inhibition: -11.6%

## Cc1cccc(NC(=O)C2CC(=O)n3c(nc4ccccc43)N2)c1 (centres undefined)
  inhibition: 10.7%

## COc1cccc(NC(=O)CSc2nnc3c(n2)[nH]c2ccc(C)cc23)c1
  inhibition: 49.7%

## O=C(NCc1nc2ccccc2[nH]1)C1=C[C@@H](c2csc3ccccc23)C[C@@H](OCCCCO)O1
  inhibition: -15%

## COc1ccc(CCN(C(=S)Nc2ccccc2)C2CC(=O)N(c3ccc(Cl)cc3)C2=O)cc1 (centres undefined)
  inhibition: 10.6%

## O=C(NCc1nc2ccccc2[nH]1)C1=C[C@@H](C2CC2)C[C@@H](OCc2ccc(CO)cc2)O1
  inhibition: -11.4%

## CCO[C@H]1OC(C(=O)NCc2nc3ccccc3[nH]2)=C[C@@H](c2ccc(Br)cc2)[C@@H]1CCCO
  inhibition: -15%

## O=C(NCc1nc2ccccc2[nH]1)C1=C[C@@H](c2ccc3c(c2)OCO3)C[C@@H](OCCCCO)O1
  inhibition: -3.63%

## Cc1ccc(CNC(=O)CSc2nnc3c(n2)[nH]c2ccc(C)cc23)cc1
  inhibition: 1.77%

## O=C(CN1CCSC1=NCc1ccccc1)c1ccc(Cl)c(Cl)c1
  inhibition: -25.1%

## CCN(CC)C(=O)C(=O)c1cn(CC(=O)Nc2cccc(C(F)(F)F)c2)c2ccccc12
  inhibition: -0.41%

## O=C(NCc1nc2ccccc2[nH]1)C1=C[C@H](c2ccc3c(c2)OCO3)C[C@H](OCCCCO)O1
  inhibition: -10.7%

## O=C(Cn1cc(C(=O)c2ccccc2)c2ccccc21)Nc1cccc(C(F)(F)F)c1
  inhibition: -2.29%

## O=C(C[C@H]1C(=O)N(Cc2ccccc2)C[C@@H]1c1ccc(Br)cc1)Nc1ccc(Br)cc1
  inhibition: -13%

## O=C(Cn1cc(C(=O)COc2ccccc2)c2ccccc21)Nc1cccc(C(F)(F)F)c1
  inhibition: -22.6%

## O=C(NCCc1nc2ccccc2[nH]1)c1ccc(Cl)cc1
  inhibition: 5.42%

## Cc1ccc(NC(=O)CN(C)C(=O)CCSc2ccc(F)cc2)cc1
  inhibition: -35.7%

## COc1cccc(NC(=O)C2CC(=O)n3c(nc4ccccc43)N2)c1 (centres undefined)
  inhibition: 1.46%

## O=C(CC=NOCc1ccc([N+](=O)[O-])cc1)Nc1ccc(Br)cc1
  inhibition: -22.4%

## O=C(NCc1nc2ccccc2[nH]1)C1=C[C@H](c2ccc(Br)cc2)C[C@H](OCc2ccc(CO)cc2)O1
  inhibition: 0.59%

## CC(=O)c1ccc(N2CCN(C(=O)CCCn3c(=O)[nH]c4ccc(Br)cc4c3=O)CC2)cc1
  inhibition: -14.1%

## Clc1ccc(OCCSCc2nc3ccccc3[nH]2)cc1
  inhibition: -20%

## O=C(NCc1nc2ccccc2[nH]1)C1=C[C@H](c2ccccc2)C[C@H](OCc2ccc(CO)cc2)O1
  inhibition: -8.08%

## CCc1ccc2c(c1)c1nnc(SCC(=O)Nc3ccc4c(c3)OCO4)nc1n2C
  inhibition: -9.7%

## O=C(CC=NOCc1ccc([N+](=O)[O-])cc1)Nc1ccc(Cl)cc1
  inhibition: -13%
